Results taken from ChEMBL document CHEMBL3227941, “3-Substituted adenines. In vitro enzyme inhibition and antiviral activity” (J Med Chem, 1979).
Active and inactive are the calls of the source. The calls are words filed in the database; no cut-off is given here.

Assays:
[1] = Cytotoxicity against Vaccinia virus infected African green monkey BSC1 cells at 100 ug/ml; type: cell-based; conditions: chlorocebus aethiops, bsc-1
[2] = biological target: T1, Dopamine beta-hydroxylase (Bos taurus, UniProt P15101); test: Inhibition of bovine adrenal medullae dopamine-beta-hydroxylase; design: species or system Adrenal medulla; conditions: read-out: I50 (converted)
T1 sequence (P15101 whole entry): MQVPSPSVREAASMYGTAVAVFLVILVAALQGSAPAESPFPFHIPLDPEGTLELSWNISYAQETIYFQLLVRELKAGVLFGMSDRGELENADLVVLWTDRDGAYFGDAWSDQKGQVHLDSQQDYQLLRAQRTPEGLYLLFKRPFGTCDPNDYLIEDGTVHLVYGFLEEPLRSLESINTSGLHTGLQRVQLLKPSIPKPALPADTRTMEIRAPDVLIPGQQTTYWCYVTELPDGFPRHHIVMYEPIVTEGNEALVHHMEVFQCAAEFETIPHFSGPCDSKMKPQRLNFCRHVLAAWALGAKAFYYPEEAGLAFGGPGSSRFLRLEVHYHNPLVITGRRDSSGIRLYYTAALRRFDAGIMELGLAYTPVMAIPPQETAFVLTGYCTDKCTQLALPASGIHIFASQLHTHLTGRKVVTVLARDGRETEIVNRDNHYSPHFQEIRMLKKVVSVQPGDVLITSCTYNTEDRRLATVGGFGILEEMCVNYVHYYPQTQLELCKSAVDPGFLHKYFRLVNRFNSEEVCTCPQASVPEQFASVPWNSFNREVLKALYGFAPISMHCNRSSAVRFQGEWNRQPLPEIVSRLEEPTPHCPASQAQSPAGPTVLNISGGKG

Vaccinia virus [3] = test: Antiviral activity against Vaccinia virus infected in African green monkey BSC-1 cells assessed as inhibition of virus multiplication at 50 ug/ml after 96 hrs by plaque reduction assay; type: functional; conditions: Orthopoxvirus vaccinia, BSC-1, 96 h
Human alphaherpesvirus 1 [4] = test: Antiviral activity against HSV1 infected in African green monkey BSC-1 cells assessed as inhibition of virus multiplication at 12 ug/ml after 96 hrs by plaque reduction assay; type: functional; conditions: Human alphaherpesvirus 1, BSC-1, 96 h
Human alphaherpesvirus 1 [5] = test: Antiviral activity against HSV1 infected in African green monkey BSC-1 cells assessed as inhibition of virus multiplication at 6 ug/ml after 96 hrs by plaque reduction assay; type: functional; conditions: Human alphaherpesvirus 1, BSC-1, 96 h
Vaccinia virus [6] = test: Antiviral activity against Vaccinia virus infected in African green monkey BSC-1 cells assessed as inhibition of virus multiplication at 25 ug/ml after 96 hrs by plaque reduction assay; type: functional; conditions: Orthopoxvirus vaccinia, BSC-1, 96 h
Vaccinia virus [7] = test: Antiviral activity against Vaccinia virus infected in African green monkey BSC-1 cells assessed as inhibition of virus multiplication at 12 ug/ml after 96 hrs by plaque reduction assay; type: functional; conditions: Orthopoxvirus vaccinia, BSC-1, 96 h
Human alphaherpesvirus 1 [8] = test: Antiviral activity against HSV1 infected in African green monkey BSC-1 cells assessed as inhibition of virus multiplication at 50 ug/ml after 96 hrs by plaque reduction assay; type: functional; conditions: Human alphaherpesvirus 1, BSC-1, 96 h
Human alphaherpesvirus 1 [9] = test: Antiviral activity against HSV1 infected in African green monkey BSC-1 cells assessed as inhibition of virus multiplication at 25 ug/ml after 96 hrs by plaque reduction assay; type: functional; conditions: Human alphaherpesvirus 1, BSC-1, 96 h
Vaccinia virus [10] = test: Antiviral activity against Vaccinia virus infected in African green monkey BSC-1 cells assessed as inhibition of virus multiplication at 6 ug/ml after 96 hrs by plaque reduction assay; type: functional; conditions: Orthopoxvirus vaccinia, BSC-1, 96 h
[11] = Cytotoxicity against HSV1 infected African green monkey BSC1 cells at 50 ug/ml; type: cell-based; conditions: chlorocebus aethiops, bsc-1
[12] = Cytotoxicity against Vaccinia virus infected African green monkey BSC1 cells at 25 ug/ml; type: cell-based; conditions: chlorocebus aethiops, bsc-1
[13] = Cytotoxicity against Vaccinia virus infected African green monkey BSC1 cells at 50 ug/ml; type: cell-based; conditions: chlorocebus aethiops, bsc-1
Vaccinia virus [14] = test: Antiviral activity against Vaccinia virus infected in African green monkey BSC-1 cells assessed as inhibition of virus multiplication at 100 ug/ml after 96 hrs by plaque reduction assay; type: functional; conditions: Orthopoxvirus vaccinia, BSC-1, 96 h
[15] = Cytotoxicity against HSV1 infected African green monkey BSC1 cells at 25 ug/ml; type: cell-based; conditions: chlorocebus aethiops, bsc-1
Vaccinia virus [16] = test: Antiviral activity against Vaccinia virus infected in African green monkey BSC-1 cells assessed as inhibition of virus multiplication at 3 ug/ml after 96 hrs by plaque reduction assay; type: functional; conditions: Orthopoxvirus vaccinia, BSC-1, 96 h
[17] = test system: Transmissible gastroenteritis virus; test: Antiviral activity against Transmissible gastroenteritis virus infected in pig at 25 mg/animal administered 3 times per day; type: functional, organism-based
Outline: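 Piglets weighing 4-5 lb dosed at 25 mg/pig three times daily and challenged with virus. Weight and survival monitored against untreated controls over 72 h.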

Vaccinia virus [18] = test: Antiviral activity against Vaccinia virus infected in mouse assessed as assessed as protection against viral infection; type: functional, organism-based; conditions: Orthopoxvirus vaccinia
Human alphaherpesvirus 1 [19] = test: Antiviral activity against HSV1 infected in mouse assessed as assessed as protection against viral infection; type: functional, organism-based
Sus scrofa = test: Toxicity in Transmissible gastroenteritis virus infected pig at 25 mg/animal administered 3 times per day; type: organism-based; conditions: in vivo
Outline: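 Piglets (4-5 lb), four per treated group with two untreated controls, were given 25 mg/pig three times a day and challenged with virus. Body weight was followed from 24 h after challenge through 48 h, and animals were watched for signs of illness and for deaths.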

SMILES	Activity [1]	IC50 [2] [µM]	inhibition at 50 µg/mL (Vaccinia virus [3]) [%]	inhibition at 12 µg/mL (Human alphaherpesvirus 1 [4]) [%]	inhibition at 6 µg/mL (Human alphaherpesvirus 1 [5]) [%]	inhibition at 25 µg/mL (Vaccinia virus [6]) [%]	inhibition at 12 µg/mL (Vaccinia virus [7]) [%]	inhibition at 50 µg/mL (Human alphaherpesvirus 1 [8]) [%]	inhibition at 25 µg/mL (Human alphaherpesvirus 1 [9]) [%]	inhibition at 6 µg/mL (Vaccinia virus [10]) [%]	Activity [11]	Activity [12]	Activity [13]	inhibition at 100 µg/mL (Vaccinia virus [14]) [%]	Activity [15]	inhibition at 3 µg/mL (Vaccinia virus [16]) [%]	Activity [17]	Activity (Vaccinia virus [18])	Activity (Human alphaherpesvirus 1 [19])	Activity (Sus scrofa)
Cc1ccc(Cn2cnc(N)c3ncnc2-3)cc1	Toxic	83.6	10	0	0	8	0	0	0	–	–	–	–	–	–	–	–	–	–	–
Nc1ncn(Cc2ccc(Cl)cc2)c2ncnc1-2	Toxic	77	100	0	0	70	51	15	0	–	–	–	–	–	–	–	–	–	–	–
Nc1ncn(Cc2ccc(Cl)cc2Cl)c2ncnc1-2	Toxic	680	–	0	0	–	0	–	20	0	Toxic	Toxic	Toxic	–	–	–	–	–	–	–
Nc1ncn(Cc2ccco2)c2ncnc1-2	–	–	0	0	0	0	–	0	0	–	–	–	–	0	–	–	–	–	–	–
Cc1ccc(Cn2cnc(N)c3ncnc2-3)cc1C	Toxic	79	–	42	0	–	0	–	–	0	Toxic	Toxic	Toxic	–	Toxic	0	–	–	–	–
CCCCCn1cnc(N)c2ncnc1-2	–	2.44	72	0	0	35	33	3	0	–	–	–	–	96	–	–	–	–	–	–
CC(C)CCn1cnc(N)c2ncnc1-2	–	974	7	0	0	7	0	27	0	0	–	–	–	8	–	–	–	–	–	–
Cc1ccccc1Cn1cnc(N)c2ncnc1-2	Toxic	836	0	0	0	0	0	30	0	–	–	–	–	–	–	–	–	–	–	–
Nc1ncn(Cc2ccccc2Cl)c2ncnc1-2	Toxic	770	100	42	0	0	0	100	100	0	–	–	–	–	–	0	–	–	–	–
CCCCn1cnc(N)c2ncnc1-2 [3-BUTYLADENINE]	–	105	0	0	0	0	0	0	0	–	–	–	–	1	–	–	–	–	–	–
Nc1ncn(CC2CCCCC2)c2ncnc1-2	–	8.65	7	0	0	0	0	0	0	–	–	–	–	–	–	–	–	–	–	–
Nc1ncn(Cc2cccc(C(F)(F)F)c2)c2ncnc1-2	–	68.2	–	–	–	–	–	–	–	–	–	–	–	–	–	–	–	–	–	–
Nc1ncn(Cc2ccc(Cl)c(Cl)c2)c2ncnc1-2	Toxic	6.8	–	0	0	–	100	–	27	87	Toxic	Toxic	Toxic	–	–	47	–	–	–	–
Nc1ncn(Cc2cccc(Cl)c2)c2ncnc1-2	–	7.7	37	0	0	16	0	45	0	0	–	–	–	100	–	–	–	–	–	–
Cc1cccc(Cn2cnc(N)c3ncnc2-3)c1	Toxic	83.6	0	0	0	0	0	9	0	–	–	–	–	–	–	–	–	–	–	–
CCCCCCn1cnc(N)c2ncnc1-2	Toxic	4.56	100	0	0	77	27	16	0	–	–	–	–	–	–	–	–	–	–	–
Nc1ncn(Cc2ccccc2)c2ncnc1-2 [3-BENZYLADENINE]	–	8.88	3	0	0	0	0	0	0	–	–	–	–	3	–	–	–	–	–	–
Nc1ncn(Cc2ccccc2Br)c2ncnc1-2	Toxic	658	100	100	71	100	34	100	100	0	–	–	–	–	–	0	inactive	inactive	inactive	Toxic
CCCn1cnc(N)c2ncnc1-2 [3-PROPYLADENINE]	–	1130	0	0	0	0	0	0	0	0	–	–	–	0	–	–	–	–	–	–
CCn1cnc(N)c2ncnc1-2 [3-ETHYLADENINE]	–	> 1230	0	0	0	0	0	0	0	0	–	–	–	0	–	–	–	–	–	–
